# Measurements taken from ChEMBL document CHEMBL3992522, “Antileishmanial Activity of Pyrazolopyridine Derivatives and Their Potential as an Adjunct Therapy with Miltefosine” (J Med Chem, 2017).
# Calls of active or inactive are those of the source. The calls are words filed in the database; no cut-off is given here.
# Columns and labels:
# [1] = test system: Leishmania donovani; assay: Antileishmanial activity against Leishmania donovani MHOM/IN/80/DD8 promastigote forms harboring luciferase gene at 50 uM after 72 hrs by Steady-Glo reagent based luminescence assay relative to control; type: functional; conditions: MHOM/IN/80/DD8, 72 h, read-out: GI
# In short: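 Exponential-phase Dd8-Luc promastigotes at 1×10^6/mL in M199 with 10% FBS, 24 °C, given 50 and 25 µM for 72 h. Vehicle 0.1% DMSO. Steady-Glo added 1:1, luminescence (RLU) read. IC50 from four-parameter Hill regression, derived only where inhibition exceeded 90%. Means of at least three independent experiments.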
# [2] = test system: Leishmania donovani; assay: Antileishmanial activity against Leishmania donovani MHOM/IN/80/DD8 amastigote forms harboring luciferase gene infected in mouse J774 cells at 50 uM after 72 hrs by Steady-Glo reagent based luminescence assay relative to control; type: functional; conditions: MHOM/IN/80/DD8, J774, 72 h, read-out: GI
# In short: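 Stationary-phase luciferase-expressing Dd8 promastigotes infected into J774 macrophages (4×10^4/mL seeded, 24 h, 37 °C, 5% CO2) at 1:8 macrophage:parasite for 24 h. Non-internalised parasites washed off. Compounds added at 50 and 25 µM in RPMI/10% FBS for 72 h. Lysis with Steady-Glo luciferin reagent plus PBS, luminescence read. Inhibition relative to untreated infected controls.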
# [3] = test system: Leishmania donovani; assay: Antileishmanial activity against Leishmania donovani MHOM/IN/80/DD8 amastigote forms harboring luciferase gene infected in mouse J774 cells after 72 hrs by Steady-Glo reagent based luminescence assay; type: functional, cell-based; conditions: MHOM/IN/80/DD8, J774, 72 h
# [4] = Cytotoxicity against mouse J774 cells assessed as reduction in cell viability after 72 hrs by MTT assay; type: cell-based
# In short: (§1)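 Vero and J774 cells seeded at 1×10^5 per well for 24 h, then exposed 72 h to seven two-fold dilutions from 500 to 7.81 μM. MTT solution (5 mg/mL stock) added for 2 h at 37 °C, formazan dissolved in DMSO and read at 540 nm. CC50 derived by the Huber and Koella method.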
# [5] = Cytotoxicity against African green monkey Vero cells assessed as reduction in cell viability after 72 hrs by MTT assay; type: cell-based; conditions: chlorocebus sabaeus; in short: as §1
# [6] = Selectivity index, ratio of CC50 for African green monkey Vero cells to IC50 for Leishmania donovani MHOM/IN/80/DD8 amastigote forms infected in mouse J774 cells; type: toxicity, cell-based; conditions: read-out: Ratio CC50/IC50
# In short: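 CC50: Vero or J774 cells (1×10^5/well) exposed 72 h to seven two-fold dilutions, 500–7.81 μM; MTT 2 h at 37 °C, formazan in DMSO read at 540 nm. IC50: luciferase-expressing Dd8 amastigotes in J774 macrophages (1:8), 72 h, luminescence, four-parameter Hill fit. SI = CC50/IC50, IC50 mean of three experiments.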
# [7] = test system: Leishmania donovani; assay: Antileishmanial activity against Leishmania donovani MHOM/IN/80/DD8 promastigote forms harboring luciferase gene at 7.19 uM up to 72 hrs by MTT assay relative to control; type: functional; conditions: MHOM/IN/80/DD8, 72 h
# [8] = Stability in pH 6.5 simulated intestinal fluid at 5 ug/ml after 120 mins by HPLC method
# In short: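 Incubated in simulated gastric fluid (pH 1.2) or simulated intestinal fluid (pH 6.5); percentage remaining intact determined after 120 min.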
# [9] = test system: Leishmania donovani; assay: (§2) Antileishmanial activity against Leishmania donovani amastigote forms infected in Balb/c mouse assessed as inhibition of parasitic burden in liver at 25 mg/kg, ip co-treated with 5 mg/kg, po miltefosine administered for 5 consecutive days measured on day 4 and 7 post last treatment by Giemsa staining based assay relative to control; type: functional
# In short: (§3)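 Combination study with seven groups of 5 infected BALB/c mice, including vehicle (8% DMSO i.p.), infected untreated and miltefosine-alone groups. Treatment daily for 5 days, test compound i.p. and miltefosine orally. Mice killed on days 4 and 7 post-treatment; liver and spleen parasite load counted on Giemsa-stained stamp smears and expressed as LDU relative to infected untreated mice. Mean ± SD, n = 5, three independent experiments.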
# [10] = test system: Leishmania donovani; assay: as §2, with “spleen” for “liver”; type: functional; in short: as §3
# [11] = test system: Leishmania donovani; assay: Antileishmanial activity against Leishmania donovani amastigote forms infected in Balb/c mouse assessed as reduction in liver weight at 12.5 to 200 mg/kg, ip administered for 5 consecutive days co-treated with 5 to 25 mg/kg, po miltefosine; type: functional, organism-based
# [12] = test system: Mus musculus; assay: Increase in iNOS mRNA expression level in Balb/c mouse splenocytes infected with Leishmania donovani amastigote forms at 25 mg/kg, ip cotreated with 5 mg/kg, po miltefosine for 5 consecutive days measured on day 7 post last treatment by RT-PCR assay relative to control; type: functional
# In short: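 Infected BALB/c mice dosed for 5 consecutive days (test compound i.p. in 8% DMSO, miltefosine oral), n = 5 per group; splenocytes taken day 4 and day 7 post-treatment. Total RNA extracted and iNOS mRNA quantified by real-time PCR, normalized to mouse β-actin, expressed as fold change over uninfected controls.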
# [13] = test system: Leishmania donovani; assay: Induction of apoptosis in Leishmania donovani MHOM/IN/80/DD8 promastigote forms assessed as late apoptotic cells at IC50 after 48 hrs by Annexin V-FITC/propidium iodide staining based flow cytometry (reference value: 0.86%); type: functional
# [14] = test system: Leishmania donovani; assay: Induction of apoptosis in Leishmania donovani MHOM/IN/80/DD8 promastigote forms assessed as early apoptotic cells at 50 uM after 48 hrs by Annexin V-FITC/propidium iodide staining based flow cytometry (reference value: 7.41%); type: functional
# [15] = test system: Mus musculus; assay: (§4) Increase in iNOS-mediated NO generation in Balb/c mouse splenocytes infected with Leishmania donovani amastigote forms at 25 mg/kg, ip for 5 consecutive days measured on day 4 and 7 post last treatment followed by soluble Leishmania donovani promastigote antigen-stimulation for 72 hrs by Griess assay relative to control; type: functional
# In short: (§5)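 Splenocytes from treated infected BALB/c mice (5-day regimen, i.p. test compound, oral miltefosine; n = 5) isolated day 4 and day 7 post-treatment. Cultured in phenol red-free RPMI 1640 with 5 μg/mL SLA for 72 h at 37 °C, 5% CO2. Supernatant nitrite measured by Griess assay at 540 nm against a sodium nitrite standard curve.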
# [16] = test system: Mus musculus; assay: as §4, with “50” for “25”; type: functional; in short: as §5
# [17] = test system: Leishmania donovani; assay: Induction of apoptosis in Leishmania donovani MHOM/IN/80/DD8 promastigote forms assessed as DNA fragmentation at IC50 after 48 hrs by propidium iodide staining based TUNEL assay; type: functional
# In short: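 DNA fragmentation detected by TUNEL under fluorescence and phase-contrast microscopy, with counts of TUNEL-positive cells; three independent experiments.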
# [18] = test system: Leishmania donovani; assay: Induction of apoptosis in Leishmania donovani MHOM/IN/80/DD8 promastigote forms assessed as cell rounding at IC50 after 48 hrs by propidium iodide staining based fluorescent microscopic method; type: functional
# [19] = test system: Leishmania donovani; assay: Induction of apoptosis in Leishmania donovani MHOM/IN/80/DD8 promastigote forms assessed as cell rounding at 50 uM after 48 hrs by propidium iodide staining based fluorescent microscopic method; type: functional
# [20] = test system: Mus musculus; assay: Restoration of T cell proliferation in Balb/c mouse splenocytes infected with Leishmania donovani amastigote forms at <25 mg/kg, ip administered for 5 consecutive days measured on day 4 and 7 post last treatment followed by soluble Leishmania donovani promastigote antigen-stimulation for 72 hrs by MTT assay relative to control
smiles,measurement,setting,value
COc1ccc(C2C3=C(CCC3=O)Nc3c2c(-c2c[nH]c4ccccc24)nn3-c2ccc(Cl)c(Cl)c2)cc1OC (stereo not given),inhibition of growth at 50 µM,[1],93.3%
same,inhibition of growth at 50 µM,[2],97.3%
same,IC50,[3],4.05 µM
same,CC50 at 72 h,[4],409 µM
same,CC50 at 72 h,[5],438 µM
same,selectivity ratio,[6],108
same,inhibition at 7.19 µM,[7],> 95%
same,Stability,[8],99%
same,inhibition (INH),[9],>92%
same,inhibition (INH),[10],>97%
same,Activity,[11],Active
same,fold change (FC),[12],8.5
same,Activity,[13],21%
same,Activity,[14],11.6%
same,fold change (FC),[15],4.1
same,fold change (FC),[16],4.7
same,Activity,[17],Active
same,Activity,[18],Active
same,Activity,[19],Active
same,fold change (FC),[20],2.2 - 3.4
